Measurements from ChEMBL document CHEMBL1156791, “Antimicrobial activity of small beta-peptidomimetics based on the pharmacophore model of short cationic antimicrobial peptides” (J Med Chem, 2010).
≈ marks a conversion by molar mass, not a printed value.

Columns and labels:
[1] = Stability in aqueous solution at pH7.4 after 48 hrs; format: physicochemical; settings: buffer, pH 7.4, 48 h
[2] = Hemolytic activity in human RBC assessed as hemolysis at 1000 ug/ml after 1 hr; format: ADME, cell-based; settings: erythrocyte
[3] = Stability in presence of alpha-chymotrypsin after 48 hrs; format: ADME
Outline: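 Digestion with α-chymotrypsin (2 μg/mL final) of 100 μg/mL compound in 100 mM Tris-HCl with 10 mM CaCl2. Aliquots taken at 0, 15, 30, 60, 120, 240 min, 24 and 48 h. Quenched with 10% acetic acid plus atenolol external standard, then quantified by LC-MS/MS in positive MRM mode, in duplicate. Remaining compound expressed relative to enzyme-free control.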

Escherichia coli = test: Antimicrobial activity against Escherichia coli ATCC 25922; format: functional

Stability [1]: Stable
Stability [3]: Stable
MIC (Escherichia coli): 144 µM (≈ 66.9 µg/mL)
SMILES: N=C(N)NCCC[C@H](NC(=O)C(CN)(CCC1CCCCC1)CCC1CCCCC1)C(N)=O
Activity [2]: Non-toxic
MBC (Escherichia coli): 289 µM (≈ 134 µg/mL)
